The nature of data set [1]: melting temperature; fluorescence melt of hairpins on a sequencing array, two-state fit, raised by 9.35 °C to match UV melts. The note with it: sodium 0.088 M. A digest of the protocol: (§1)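 To match UV melts, fitted temperatures were raised by 9.35 °C. These fits were bootstrapped two-state models that gave melting temperature and folding enthalpy, combined by inverse variance over four replicates. The input was normalised Cy3 fluorescence of library hairpins with annealed Cy3 and quencher oligos on a sequenced MiSeq flow cell, imaged in 50 mM Na-HEPES pH 8.0, 25 mM NaCl in 2.5 °C steps up to 60 °C.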

The nature of data set [2]: folding enthalpy; higher = less favourable; fluorescence melt of hairpins on a sequencing array, two-state fit. Particulars: sodium 0.088 M. In outline:
as §1

Take GATCCGCTTCCGGATC ((((((....)))))): in data set [1], the Tm came to 57.6 °C. The folding enthalpy in data set [2] is -38.2 kcal/mol.

As for GATCCGCTTTCGGATC ((((((....)))))), the Tm in data set [1] is 57.8 °C. For the same sequence, the folding enthalpy in data set [2] was -40.4 kcal/mol.

Regarding GATCCGGCACGGATC ((((((...)))))), in data set [1], the Tm was found to be 69.2 °C. The folding enthalpy in data set [2] is -36 kcal/mol.

On to GATCCGGCCCCGGATC ((((((....)))))), for which, in data set [1], the Tm was determined as 61.1 °C. The folding enthalpy in data set [2] is -47.8 kcal/mol.

In the case of GATCCGGCCGCGGATC ((((((....)))))), the Tm in data set [1] was determined as 58 °C. In addition, the folding enthalpy in data set [2] is -41.5 kcal/mol.

As to GATCCGGCGACGGATC ((((((....)))))), the Tm in data set [1] was 67.4 °C. The folding enthalpy in data set [2] is -33.4 kcal/mol.

Turning to GATCCGGGCTCGGATC ((((((....)))))), the Tm in data set [1] was 59.3 °C. For the same sequence, the folding enthalpy in data set [2] was -44.6 kcal/mol.

As to GATCCGGGGCCGGATC ((((((....)))))), the Tm in data set [1] was found to be 61 °C. Besides, in data set [2], the folding enthalpy was -41.4 kcal/mol.

Regarding GATCCGGGGGCGGATC ((((((....)))))), the Tm in data set [1] amounted to 60.1 °C. For the same sequence, in data set [2], the folding enthalpy is -38.3 kcal/mol.

For the sequence GATCCGGGTCGGATC ((((((...)))))), in data set [1], the Tm was determined as 58.6 °C. Besides, the folding enthalpy in data set [2] was -29.6 kcal/mol.

Consider GATCCGGTCCCGGATC ((((((....)))))), for which, in data set [1], the Tm was 65.3 °C. Also, the folding enthalpy in data set [2] is -35.4 kcal/mol.

On to GATCCGGTGACGGATC ((((((....)))))), for which the Tm in data set [1] was 67.3 °C. The folding enthalpy in data set [2] was -38.9 kcal/mol.

Consider GATCCGGTGCGGATC ((((((...)))))), for which the Tm in data set [1] amounted to 57.5 °C. Further, in data set [2], the folding enthalpy is -45.2 kcal/mol.

Consider GATCCGGTGGCGGATC ((((((....)))))), for which the Tm in data set [1] was determined as 56.5 °C. Also, the folding enthalpy in data set [2] was -31.4 kcal/mol.

Consider GATCCGGTGTCGGATC ((((((....)))))), for which the Tm in data set [1] came to 57.6 °C. For the same sequence, the folding enthalpy in data set [2] was -37.2 kcal/mol.

Regarding GATCCGTAAACGGATC ((((((....)))))), in data set [1], the Tm was determined as 60.3 °C. Further, the folding enthalpy in data set [2] was -38.2 kcal/mol.

Take GATCCGTACCGGATC ((((((...)))))): the Tm in data set [1] came to 58.9 °C. Besides, in data set [2], the folding enthalpy is -34.8 kcal/mol.

Consider GATCCGTATCCGGATC ((((((....)))))), for which the Tm in data set [1] was 58.2 °C. Also, the folding enthalpy in data set [2] was -39 kcal/mol.

Regarding GATCCGTATCGGATC ((((((...)))))), the Tm in data set [1] came out at 57.3 °C. The folding enthalpy in data set [2] is -30.3 kcal/mol.

GATCCGTCCCCGGATC ((((((....)))))): in data set [1], the Tm amounted to 56.5 °C. The folding enthalpy in data set [2] was -32.1 kcal/mol.

Regarding GATCCGTCGTCGGATC ((((((....)))))), in data set [1], the Tm was 60.1 °C. Moreover, the folding enthalpy in data set [2] was -36.3 kcal/mol.

Regarding GATCCGTGACGGATC ((((((...)))))), in data set [1], the Tm came out at 59.9 °C. The folding enthalpy in data set [2] was -38.3 kcal/mol.

Take GATCCGTGCCCGGATC ((((((....)))))): in data set [1], the Tm amounted to 56.6 °C. In data set [2], the folding enthalpy was -50.9 kcal/mol.

As for GATCCGTGCGCGGATC ((((((....)))))), in data set [1], the Tm came out at 65 °C. The folding enthalpy in data set [2] was -48.4 kcal/mol.

Turning to GATCCGTGGCCGGATC ((((((....)))))), the Tm in data set [1] was found to be 57.7 °C. In addition, the folding enthalpy in data set [2] was -39.1 kcal/mol.

For GATCCGTTAACGGATC ((((((....)))))), the Tm in data set [1] was found to be 64 °C. Further, the folding enthalpy in data set [2] is -43.2 kcal/mol.

GATCCGTTACCGGATC ((((((....)))))): the Tm in data set [1] was determined as 59.5 °C. For the same sequence, the folding enthalpy in data set [2] was -34.6 kcal/mol.

As for GATCCGTTCCCGGATC ((((((....)))))), the Tm in data set [1] was found to be 55.7 °C. In addition, the folding enthalpy in data set [2] is -43.4 kcal/mol.

With GATCCGTTCGCGGATC ((((((....)))))), the Tm in data set [1] worked out at 61.3 °C. In addition, the folding enthalpy in data set [2] was -50.4 kcal/mol.

On to GATCCGTTCTCGGATC ((((((....)))))), for which the Tm in data set [1] was 60.7 °C. Moreover, in data set [2], the folding enthalpy is -42.2 kcal/mol.

Consider GATCCTAAAAAGGATC ((((((....)))))), for which, in data set [1], the Tm stood at 47.6 °C. Further, in data set [2], the folding enthalpy was -27.9 kcal/mol.

With GATCCTAAGTAGGATC ((((((....)))))), in data set [1], the Tm was determined as 51.7 °C. The folding enthalpy in data set [2] was -39.5 kcal/mol.

On to GATCCTAATAAGGATC ((((((....)))))), for which, in data set [1], the Tm came out at 50.8 °C. Further, the folding enthalpy in data set [2] is -40.1 kcal/mol.

Turning to GATCCTACAAGGATC ((((((...)))))), in data set [1], the Tm turned out to be 54.5 °C. Besides, the folding enthalpy in data set [2] was -33.6 kcal/mol.

Take GATCCTACACAGGATC ((((((....)))))): the Tm in data set [1] was found to be 51.6 °C. Further, in data set [2], the folding enthalpy is -35.9 kcal/mol.

With GATCCTACCAAGGATC ((((((....)))))), the Tm in data set [1] came out at 53.2 °C. The folding enthalpy in data set [2] was -38.1 kcal/mol.

As to GATCCTACCCAGGATC ((((((....)))))), the Tm in data set [1] turned out to be 51.2 °C. Moreover, the folding enthalpy in data set [2] is -39.9 kcal/mol.

Take GATCCTACTAAGGATC ((((((....)))))): in data set [1], the Tm is 52.5 °C. Besides, the folding enthalpy in data set [2] is -35.1 kcal/mol.

The record behind these values is the array DNA melting data of Ke et al. (doi:10.1101/2024.01.08.574731).
